These results are taken from ChEMBL document CHEMBL1157805, “Virtual screening, selection and development of a benzindolone structural scaffold for inhibition of lumazine synthase” (Bioorg Med Chem, 2010).

The term kcat denotes the number of substrate molecules converted per active site and unit of time at saturation.

Substrate in series [1]: O=C1Nc2ccc(S(=O)(=O)NCCOP(=O)(O)O)c3cccc1c23
The series is described as follows: (§1) Activity at Mycobacterium tuberculosis recombinant lumazine synthase after 30 mins by fluorescence assay. The method in brief: (§2)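 Recombinant M. tuberculosis lumazine synthase (2 μM) in 100 mM Tris-HCl pH 7.0, 100 mM NaCl, 5 mM DTT, 2% DMSO. Dihydroxybutanone phosphate was fixed at 100 μM, pyrimidinedione substrate varied 3–100 μM, and inhibitor 0–200 μM. Reactions were started with the pyrimidinedione substrate. Lumazine formation was read at 408 nm for 30 min at 27 °C. Velocity–substrate data were fitted by nonlinear regression to alternative inhibition models.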

Substrate in series [2]: CCOC(=O)C(=O)Nc1c(Cl)[nH]c(=O)[nH]c1=O
Described as §1. In short, it runs like this:
as §2

Substrate in series [3]: O=C1Nc2ccc(S(=O)(=O)NCCCCCCOP(=O)(O)O)c3cccc1c23
The description is as §1. The method in brief: as §2

Substrate in series [4]: O=C1Nc2ccc(S(=O)(=O)NCCCCCOP(=O)(O)O)c3cccc1c23
Described as §1. In short, it runs like this:
as §2

Substrate in series [5]: O=C1Nc2ccc(S(=O)(=O)NCCCCOP(=O)(O)O)c3cccc1c23
The description is as §1. In short, it runs like this:
as §2

Substrate in series [6]: O=C1Nc2ccc(S(=O)(=O)NCCCOP(=O)(O)O)c3cccc1c23
Described as §1. In short, it runs like this:
as §2

B1: 6,7-dimethyl-8-ribityllumazine synthase (Mycobacterium tuberculosis), P9WHE9 (protein)
chain: MKGGAGVPDLPSLDASGVRLAIVASSWHGKICDALLDGARKVAAGCGLDDPTVVRVLGAIEIPVVAQELARNHDAVVALGVVIRGQTPHFDYVCDAVTQGLTRVSLDSSTPIANGVLTTNTEEQALDRAGLPTSAEDKGAQATVAALATALTLRELRAHS
Consider B1, for which the kcat in series [1] turned out to be 0.00683 s⁻¹; in series [2], 0.0102 s⁻¹; in series [3], 0.0075 s⁻¹; in series [4], 0.0075 s⁻¹; in series [5], 0.00733 s⁻¹; in series [6], 0.0075 s⁻¹.
